HSF1 inhib = HSF1 inhibition | AID 2098 | activity change, negative = inhibition, % at 7.5 µM (by protocol) | NIH3T3-HGL HSE-luciferase, MG132-induced, luminescence 8 h; active compounds read low | 0.77% of 300,000 active;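 active = more than half of replicate wells show activity change below -50%, luminescence cut by over half; inconclusive = some wells, but at most half, below -50%; inactive = no replicate well below -50%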;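 also: luciferase reports HSF-1 transcriptional activity via heat shock element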
T cruzi inh = T. cruzi replication inhibition; inhibition, % (no concentration beside the values); AID 1885; T. cruzi beta-gal in NIH3T3, luminescence, 90 h; 1.4% of 300,000 active;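 active = mean inhibition across valid replicates above about 55%, limit read from the data; inconclusive = mean below that limit but half or more replicates reach it; inactive = mean below it, under half of replicates reach it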;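 also: signal also drops with host cell toxicity which is not excluded here; higher percent means less beta-gal luminescence so fewer parasites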
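assay system = mouse NIH/3T3 fibroblasts infected with β-gal-expressing T. cruzi Tulahuen C4 | input = 5,000 NIH/3T3 host cells per well | buffer or medium = DMEM plus 2% FBS | timing = 3 h host attachment, then at least 90 h co-culture | measured by = GalScreen luminescence, 60 min | evaluation = luminescence reflecting intracellular parasite burden, expressed as percent inhibition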
HSF1 activator = increases HSF-1 driven luciferase reporter signal; NIH3T3-HGL HSF-1 luciferase reporter, MG132, 8 h; 100% = twice DMSO control signal; activation, % at 9 µM; 1.7% of 300,000 active;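 active = mean replicate activation of at least 50% with a set share of replicates each reaching 50%; inconclusive = only one of those two conditions met; inactive = mean below 50% and too few replicates reaching it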
HIF activator = HIF pathway transcriptional activation; U2OS HRE-luciferase reporter, luminescence; normalized: DMSO 0%, desferrioxamine 100%; activation, % at 7.5 µM (by protocol); 0.32% of 300,000 active;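 active = mean activation of at least 10% of the iron chelator positive control signal, with at least half of replicates also reaching 10%; inconclusive = mean and replicate majority disagree about reaching 10%; inactive = mean and most replicates under 10%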
Calb FLC = C. albicans growth modulation with fluconazole; C. albicans CaCi-2 + fluconazole, Alamar Blue growth, 48 h; AID 1979; growth inhibition, % (concentration not given with the values); 0.57% of 300,000 active;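 active = growth inhibition above about 58% in most replicates, limit read from the data, passing the limit was not always enough; inconclusive = exactly half the replicates above a set limit; inactive = most replicates below a set limit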;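 also: all wells also contain fluconazole at 8 µg/ml as a sub-toxic cotreatment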
Hits are given with their value; n = inactive; u = inconclusive; x = no result shown. Only some compounds are listed: those with a hit (about 4.4% of all), similar ones and a draw of the others.

SMILES | HSF1 inhib | T cruzi inh | HSF1 activator | HIF activator | Calb FLC
Cc1ccccc1CSCC(=O)NC(=O)NCc1ccco1 | n | n | n | n | n
Cc1c(C(=O)OCC(=O)Nc2ccc3c(c2)OCO3)cccc1[N+](=O)[O-] | n | n | n | n | n
O=C(Nc1cc(F)ccc1F)C1CCCN1S(=O)(=O)c1cccc2nsnc12 (stereo not drawn) | n | n | n | n | n
C=CCN(CC=C)C(=O)COC(=O)c1ccc(Sc2ncn[nH]2)c([N+](=O)[O-])c1 | n | n | n | n | n
Cc1ccc(Nc2nc(N)nc(CCl)n2)c(C)c1 | -63 | 57 | n | n | n
COc1ccccc1NC(=O)CN1CCCCC1 | n | n | n | n | n
Oc1ccccc1/C=N/Nc1nn[nH]n1 | -75 | n | n | n | n
Cc1cccc(C(=O)NNC(=O)c2ccc(S(=O)(=O)N3CCOCC3)cc2)c1 | n | n | n | n | n
CSCC[C@H](NC(=O)C(C)Oc1ccc(Cl)cc1)c1nc2ccccc2[nH]1 (stereo partly drawn) | n | n | n | n | n
C=CCn1c(C)cc(C(=O)COC(=O)CNC(=O)c2ccccc2)c1C | -82 | n | n | n | n
Cc1ccc(O)c(NC(=O)CSc2n[nH]c(-c3ccccc3)n2)c1 | n | n | 109 | n | n
COC(=O)c1c(NC(=O)C(C)(C)C)csc1C | n | n | n | n | n
C/C=C/c1ccc(OCC(=O)Nc2ccc(OC)c(OC)c2)c(OC)c1 | -69 | n | n | n | n
CCn1c(C)nc2cc(C(N)=O)ccc21 | n | n | n | n | n
O=C(Nc1ccc(O)cc1)c1ccc(NC(=O)c2cccs2)cc1 | n | n | 65 | n | n
CN(CCOC(=O)/C=C/c1ccco1)Cc1ccccc1 | n | n | n | n | n
C/C(=N\NC(=O)c1ccc([N+](=O)[O-])cc1)c1c(O)cc(C)oc1=O | n | n | n | n | n
COCCCN(Cc1ccco1)C(=O)CSc1nc2ncccc2[nH]1 | -55 | n | n | n | n
O=C(Nc1nc2cc3c(cc2s1)OCO3)C1CCCCC1 | n | n | n | n | n
NC(=S)NN=C(Cc1ccccc1)Cc1ccccc1 | n | 60.1 | n | n | n
CCOC(=O)c1cc(C#N)c(N2CCCC2)nc1-c1ccccc1 | n | n | n | n | n
Cc1ccc(C(=O)NC(C)CCc2ccccc2)cc1[N+](=O)[O-] (stereo not drawn) | n | n | n | n | n
CCOC(=O)c1c(NC(=O)CN2CCN(C(=O)c3ccco3)CC2)sc2c1CCCC2 | n | n | n | n | 103
O=C(Nc1nnc(-c2ccccc2Cl)s1)C1CCN(S(=O)(=O)c2ccc(Cl)cc2)CC1 | n | n | 56 | n | n
C#CCOCCOCCOCCNc1nc(N2CCN(C(=O)Cn3cc(CC(C)O)nn3)CC2)nc(N2CCN(C(=O)[C@H]([C@@H](C)CC)n3cc(CCCN=C(N)N)nn3)CC2)n1 (stereo partly drawn) | n | n | n | n | n
SMILES | HSF1 inhib | T cruzi inh | HSF1 activator | HIF activator | Calb FLC
COc1ccc(S(=O)(=O)NCC(c2cccnc2)N2CCN(Cc3ccccc3)CC2)cc1C (stereo not drawn) | n | 57.0 | n | n | n
CC(C)=NNc1nc(-c2ccc(N3C(=O)CCC3=O)cc2)cs1 | n | n | n | n | n
CN(C)CCNC(=O)CNC(=S)N(Cc1ccccc1)Cc1cccnc1 | n | n | n | n | n
COc1ccc(OC)c(-c2nc(C(=O)NC3CCN(Cc4ccccc4)CC3)cc3c2[nH]c2ccccc23)c1 | n | n | n | n | n
COc1ccc(OC)c(C(=O)c2ccc(C(=O)Nc3cccc4ccccc34)cc2)c1 | n | n | n | n | n
O=C(Nc1ccccc1Cc1ccccc1)c1ccncc1 | n | 59.2 | n | n | n
COc1ccc(CC(=O)N(C)C2CCCCC2)cc1S(=O)(=O)N1CCOCC1 | n | n | n | n | n
CCC(C)NC(=O)Cc1ccc(-c2ccccc2)cc1 (stereo not drawn) | n | 62 | n | n | n
CCOc1ccc2nc(N3CCC(C(=O)N4CCN(C5CCCCC5)CC4)CC3)sc2c1 | n | n | n | n | n
Cc1ccc(-c2nc(NC(=O)c3ccc(S(=O)(=O)N(CCC#N)CCC#N)cc3)sc2-c2ccccc2)cc1 | n | 56.2 | n | n | n
O=C1c2cccc3c([N+](=O)[O-])ccc(c23)C(=O)N1c1ccccn1 | -67.6 | n | n | n | n
COc1ccc(OC)c2sc(N3CCN(C(=O)c4ccc([N+](=O)[O-])s4)CC3)nc12 | n | 66.7 | n | n | n
CCOc1ccc(NC(=O)CSc2ncn[nH]2)cc1 | n | n | n | n | n
Cc1ccc(-n2c(C)cc(C(=O)COC(=O)c3ccc[nH]c3=O)c2C)cc1C | n | n | n | n | n
C=CCSc1nc(C)cc2c1C(=O)OC2 | n | n | n | n | n
O=C(/C(Cl)=C/Nc1ccc(Br)cn1)C(F)(F)F | n | n | n | n | n
Cc1ccc(Nc2nc(N)nc(CSc3ncccn3)n2)cc1 | n | n | 66 | n | n
CC(Oc1ccc(F)cc1Br)c1nc2ccccc2c(=O)[nH]1 (stereo not drawn) | n | n | 65.5 | n | n
OCCCNc1ncnc2oc(-c3ccccc3)c(-c3ccccc3)c12 | n | n | n | n | n
COc1ccc(C(=O)/C=C/C(=O)N(CC(=O)NC2CCCCC2)CC2CCCO2)c(O)c1 (stereo not drawn) | n | n | n | 16 | n
CCN1C(=O)C(CC(=O)Nc2ccc(OC)cc2)N(CCc2ccc(OC)cc2)C1=S (stereo not drawn) | n | n | n | n | n
CCOC(=O)C1CC2CC(C1)CN(C(=O)C1CCCCC1)C2 (stereo not drawn) | n | n | n | n | n
O=C(NCCN1CCN(C(=O)c2ccc(Br)cc2)CC1)c1ccc(Br)cc1 | n | n | 68 | n | n
O=C(c1ccc(-c2ccc([N+](=O)[O-])cc2)o1)N1CCCCC1 | n | n | 87.2 | n | n
COc1cccc(OCCNC(=O)c2cc([N+](=O)[O-])cc([N+](=O)[O-])c2)c1 | n | 61.1 | n | n | n
SMILES | HSF1 inhib | T cruzi inh | HSF1 activator | HIF activator | Calb FLC
COC(=O)c1c(NC(=O)CN2C(=O)NC3(CCC(C(C)(C)C)CC3)C2=O)sc2c1CCCCC2 (stereo not drawn) | x | 57.9 | x | n | n
c1ccc(-c2nn[nH]n2)nc1 | -59 | n | n | n | n
COc1ccc(/C=N/Nc2cc(C)nc3ccccc23)cc1 | n | 64.1 | n | n | n
COc1ccc(CN(C(=O)c2ccc(-c3ccccc3)[nH]2)C(C(=O)NC(C)(C)C)c2ccncc2)cc1 (stereo not drawn) | n | 58.5 | n | n | n
COc1ccc(OC)c(C(=O)N2CCC(CCC(=O)NC3CC3)CC2)c1 | n | n | n | n | n
CC(C)c1ccc(-c2cc(C(=O)NN3CCN(C)CC3)c3ccccc3n2)cc1 | n | n | n | n | n
Cn1c2ccccc2c2cc(/C=N/NC(=O)c3ccc(O)cc3O)ccc21 | n | n | n | n | n
